ChEMBL document CHEMBL4196013, “Ridaifen-F conjugated with cell-penetrating peptides inhibits intracellular proteasome activities and induces drug-resistant cell death” (Eur J Med Chem, 2018)
pIC50: −log10 of the molar value. Calls of active or inactive are those of the source. No cut-off for these calls is given here. Peptide text beside a SMILES is read from it. * marks the point of attachment. X1 = CCC(=C(c1ccc(OCCN2CCCCCC2)cc1)c1ccc(OCCN2CCCCCC2)cc1)c1cccc(C(=O)*)c1

Tests used:
[1] = target: T1, Proteasome Macropain subunit MB1 (Homo sapiens, UniProt P28074); experiment: Inhibition of chymotrypsin-like activity of human 20S proteasome using Suc-LLVY-MCA as substrate measured for 1 hr by fluorescence assay
T1 sequence (P28074 whole entry): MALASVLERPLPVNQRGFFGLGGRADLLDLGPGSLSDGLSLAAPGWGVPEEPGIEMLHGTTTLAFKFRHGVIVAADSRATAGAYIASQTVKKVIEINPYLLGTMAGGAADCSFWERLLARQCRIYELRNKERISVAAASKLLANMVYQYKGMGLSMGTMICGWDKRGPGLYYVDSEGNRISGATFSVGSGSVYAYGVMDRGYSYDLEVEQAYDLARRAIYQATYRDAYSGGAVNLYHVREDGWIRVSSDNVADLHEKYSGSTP
Summary of the method: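 Purified human 20S proteasome with 50 µM fluorogenic substrate in 25 mM HEPES pH 8.0, 0.5 mM EDTA, 0.03% SDS. Inhibitor range 0.1–10 µM, with the table footnote giving 0.5–8 µM. IC₅₀ from inhibition curves; n = 3.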

RPMI-8226 [2] = experiment: Cytotoxicity against human RPMI8226 cells after 24 to 48 hrs by CellTiter-Glo assay; type: functional
Summary of the method: (§1)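 RPMI8226 or KMS-11 cells seeded in triplicate wells at 5 × 10² cells/well and exposed to 0.1–10 µM compound (DMSO) for 24 or 48 h. Survival read as cellular ATP level; Cyt₅₀ derived from concentration–survival curves.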

KMS-11 [3] = experiment: Cytotoxicity against human KMS11 cells at 10 uM by CellTiter-Glo assay; type: functional, cell-based; details: TDE = time-dependent effect
Summary of the method: (§2)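 Cells cultured with each compound at 10 µM, with viability followed over time by ATP assay. Mock-treated cells define 100%; values are means of three independent experiments.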

[4] = target: T1, Proteasome Macropain subunit MB1; experiment: Inhibition of chymotrypsin-like activity of human 26S proteasome using Suc-LLVY-MCA as substrate measured for 1 hr by fluorescence assay
Summary of the method: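 Purified 26S proteasome with 50 µM fluorogenic substrate in 50 mM HEPES pH 7.5, 40 mM KCl, 5 mM MgCl₂, BSA, 0.5 mM ATP, 1 mM DTT. Inhibitor range 0.1–40 µM. AMC fluorescence monitored 1 h at 37 °C. IC₅₀ from inhibition curves; n = 3.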

[5] = target: T1, Proteasome Macropain subunit MB1; experiment: Inhibition of chymotrypsin-like activity of 26S proteasome in human RPMI8226 cells using […] as substrate after 24 to 48 hrs by luminescence-based assay; type: cell-based
Summary of the method: (§3)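 Intracellular proteasome assay. Cells seeded in triplicate at 5 × 10³ cells/well and incubated 24 or 48 h with 0.1–10 µM inhibitor, 0.5% final DMSO. Proteasome-Glo reagent with aminoluciferin-linked peptide substrates lyses the cells; luminescence read after 15 min. IC₅₀ taken from inhibition curves.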

RPMI-8226 [6] = experiment: Cytotoxicity against human RPMI8226 cells assessed as reduction in cell viability at 10 uM after 2 to 48 hrs by CellTiter-Glo assay; type: functional, cell-based; summary of the method: as §2
[7] = target: T1, Proteasome Macropain subunit MB1; experiment: Inhibition of chymotrypsin-like activity of human 26S proteasome using Z-LLE-MCA as substrate measured for 1 hr in presence of ATPgammaS by fluorescence assay
KMS-11 [8] = experiment: Cytotoxicity against human KMS11 cells after 24 to 48 hrs by CellTiter-Glo assay; type: functional; summary of the method: as §1
[9] = target: T1, Proteasome Macropain subunit MB1; experiment: Inhibition of chymotrypsin-like activity of 26S proteasome in human KMS11 cells using […] as substrate after 24 to 48 hrs by luminescence-based assay; type: cell-based; summary of the method: as §3

Compound | pIC50 [1] | CC50 (RPMI-8226 [2]) | Activity (KMS-11 [3]) | pIC50 [4] | pIC50 [5] | Activity (RPMI-8226 [6]) | pIC50 [7] | CC50 (KMS-11 [8]) | pIC50 [9]
CCC(=C(c1ccc(OCCN2CCCCCC2)cc1)c1ccc(OCCN2CCCCCC2)cc1)c1ccccc1 | 5.99 | 3.6 µM | Tde | < 4.00 | 4.96 | Active |  |  | 
CCC(=C(c1ccc(OCCN2CCCCCC2)cc1)c1ccc(OCCN2CCCCCC2)cc1)c1cccc(C(=O)NCC(=O)N[C@@H](CC(C)C)C(=O)N[C@@H](CC(C)C)C(=O)N[C@H](C(=O)N[C@@H](Cc2ccc(O)cc2)C(N)=O)C(C)C)c1 (X1-GLLVY-NH2) | 6.05 |  |  | 4.59 |  |  |  |  | 
Ac-RRRRRRRRG-OH | < 5.10 |  |  | < 4.40 |  |  |  |  | 
CCC(=C(c1ccc(OCCN2CCCCCC2)cc1)c1ccc(OCCN2CCCCCC2)cc1)c1cccc(C(=O)NCC(=O)N[C@@H](CC(C)C)C(=O)N[C@@H](CC(C)C)C(=O)N[C@@H](CC(C)C)C(=O)NCC(=O)NCC(=O)NCC(=O)NCC(N)=O)c1 (X1-GLLLGGGG-NH2) | 5.96 |  |  | 5.30 |  |  |  |  | 
CC[C@]1(O)C[C@@H]2CN(CCc3c([nH]c4ccccc34)[C@@](C(=O)OC)(c3cc4c(cc3OC)N(C)[C@H]3[C@@](O)(C(=O)OC)[C@H](OC(C)=O)[C@]5(CC)C=CCN6CC[C@]43[C@@H]65)C2)C1 [VINBLASTINE] | 5.34 |  |  | < 4.40 |  |  |  |  | 
CCC(=C(c1ccc(OCCN2CCCCCC2)cc1)c1ccc(OCCN2CCCCCC2)cc1)c1cccc(C(=O)NCC(=O)N[C@@H](CCCNC(=N)N)C(=O)N[C@@H](CCCNC(=N)N)C(=O)N[C@@H](CCCNC(=N)N)C(=O)N[C@@H](CCCNC(=N)N)C(=O)N[C@@H](CCCNC(=N)N)C(=O)N[C@@H](CCCNC(=N)N)C(N)=O)c1 | < 5.10 |  |  | < 4.40 |  |  |  |  | 
CCC(=C(c1ccc(OCCN2CCCCCC2)cc1)c1ccc(OCCN2CCCCCC2)cc1)c1cccc(CNC(=O)CN[C@@H](CCCNC(=N)N)C(=O)N[C@@H](CCCNC(=N)N)C(=O)N[C@@H](CCCNC(=N)N)C(=O)N[C@@H](CCCNC(=N)N)C(=O)N[C@@H](CCCNC(=N)N)C(=O)N[C@@H](CCCNC(=N)N)C(=O)NC(C)=O)c1 | < 5.10 |  |  | < 4.40 |  |  |  |  | 
CCC(=C(c1ccc(OCCN2CCCCCC2)cc1)c1ccc(OCCN2CCCCCC2)cc1)c1cccc(C(=O)NCC(=O)N[C@@H](CCCNC(=N)N)C(=O)N[C@@H](CCCNC(=N)N)C(=O)N[C@@H](CCCNC(=N)N)C(=O)N[C@@H](CCCNC(=N)N)C(=O)N[C@@H](CCCNC(=N)N)C(=O)N[C@@H](CCCNC(=N)N)C(=O)N[C@@H](CCCNC(=N)N)C(=O)N[C@@H](CCCNC(=N)N)C(N)=O)c1 | < 4.30 | 4.3 µM | Tde | 5.26 | 5.24 | Active | 5.62 | 7.2 µM | 5.20
N=C(N)NCCC[C@H](NC(=O)[C@H](CCCNC(=N)N)NC(=O)[C@H](CCCNC(=N)N)NC(=O)[C@H](CCCNC(=N)N)NC(=O)[C@H](CCCNC(=N)N)NC(=O)[C@H](CCCNC(=N)N)NC(=O)[C@H](CCCNC(=N)N)NC(=O)[C@H](CCCNC(=N)N)NC(=O)CN)C(N)=O | < 5.10 |  |  | < 4.40 |  |  |  |  | 
CCC(=C(c1ccc(OCCN2CCCCCC2)cc1)c1ccc(OCCN2CCCCCC2)cc1)c1cccc(C(=O)NCC(=O)N[C@@H](CCCNC(=N)N)C(=O)N[C@@H](CCCNC(=N)N)C(=O)N[C@@H](CCCNC(=N)N)C(=O)N[C@@H](CCCNC(=N)N)C(=O)N[C@@H](CCCNC(=N)N)C(=O)N[C@@H](CCCNC(=N)N)C(=O)N[C@@H](CCCNC(=N)N)C(=O)N[C@@H](CCCNC(=N)N)C(=O)NC(C)=O)c1 | < 4.40 | 2.7 µM | Tde | 5.03 | 5.68 | Active | 5.22 | 4.5 µM | 5.68
CCC(=C(c1ccc(OCCN2CCCCCC2)cc1)c1ccc(OCCN2CCCCCC2)cc1)c1cccc(C(=O)NCC(=O)N[C@@H](CC(C)C)C(=O)N[C@@H](CC(C)C)C(=O)N[C@H](C(=O)N[C@@H](Cc2ccc(O)cc2)C(=O)NCC(=O)NCC(N)=O)C(C)C)c1 (X1-GLLVYGG-NH2) | 6.05 |  |  | 5.04 |  |  |  |  | 
CCC(=C(c1ccc(OCCN2CCCCCC2)cc1)c1ccc(OCCN2CCCCCC2)cc1)c1cccc(CNC(=O)CN[C@@H](CC(C)C)C(=O)N[C@@H](CC(C)C)C(=O)N[C@H](C(=O)N[C@@H](Cc2ccc(O)cc2)C(=O)NC(C)=O)C(C)C)c1 | 6.43 |  |  | < 4.40 |  |  |  |  | 
CCC(=C(c1ccc(OCCN2CCCCCC2)cc1)c1ccc(OCCN2CCCCCC2)cc1)c1cccc(CNC(=O)CN[C@@H](CCCNC(=N)N)C(=O)N[C@@H](CCCNC(=N)N)C(=O)N[C@@H](CCCNC(=N)N)C(=O)N[C@@H](CCCNC(=N)N)C(=O)NC(C)=O)c1 | < 5.10 |  |  | < 4.40 |  |  |  |  | 
CCC(=C(c1ccc(OCCN2CCCCCC2)cc1)c1ccc(OCCN2CCCCCC2)cc1)c1cccc(C(=O)NCC(=O)N[C@@H](CC(C)C)C(=O)N[C@@H](CC(C)C)C(=O)N[C@@H](CCC(=O)O)C(N)=O)c1 | 5.21 |  |  | 4.62 |  |  |  |  | 
CCC(=C(c1ccc(OCCN2CCCCCC2)cc1)c1ccc(OCCN2CCCCCC2)cc1)c1cccc(C(=O)NCC(=O)N[C@@H](CCCNC(=N)N)C(=O)N[C@@H](CCCNC(=N)N)C(=O)N[C@@H](CCCNC(=N)N)C(=O)N[C@@H](CCCNC(=N)N)C(N)=O)c1 (X1-GRRRR-NH2) | < 5.10 |  |  | < 4.40 |  |  |  |  | 
